Laboratory results reported in paper PMC8486320 (Journal of medicinal chemistry, 2021).
Where no end group is shown, it is not given here. The star is where a group is joined. Crotonyl(E) = C/C=C/C(=O)*

Legend:
[1] = molecular target: T1, ENL (Homo sapiens, UniProt Q03111); assay: Competitive peptide pulldown, ENL with H3K9ac; assay type: binding
T1 sequence (Q03111 1-145): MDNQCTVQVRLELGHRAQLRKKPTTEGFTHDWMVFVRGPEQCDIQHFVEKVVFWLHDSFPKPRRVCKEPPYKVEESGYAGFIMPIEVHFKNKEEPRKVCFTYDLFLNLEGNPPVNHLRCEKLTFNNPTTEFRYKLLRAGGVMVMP

[2] = molecular target: T2, GAS41 (Homo sapiens, UniProt O95619); assay: Competitive peptide pulldown, GAS41 with H3K27ac; assay type: binding; settings: 20 μM compound
T2 sequence (O95619 whole entry): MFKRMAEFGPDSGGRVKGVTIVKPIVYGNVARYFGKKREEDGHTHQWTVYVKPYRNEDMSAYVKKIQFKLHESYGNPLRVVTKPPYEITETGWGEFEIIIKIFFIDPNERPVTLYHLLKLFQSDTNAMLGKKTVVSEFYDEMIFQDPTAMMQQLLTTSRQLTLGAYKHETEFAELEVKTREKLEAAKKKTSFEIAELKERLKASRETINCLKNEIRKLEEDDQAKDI

[3] = molecular target: T3, YEATS2 (Homo sapiens, UniProt Q9ULM3); assay: Competitive peptide pulldown, YEATS2 with H3K27cr; assay type: binding; settings: 20 μM compound
T3 sequence (Q9ULM3 201-332): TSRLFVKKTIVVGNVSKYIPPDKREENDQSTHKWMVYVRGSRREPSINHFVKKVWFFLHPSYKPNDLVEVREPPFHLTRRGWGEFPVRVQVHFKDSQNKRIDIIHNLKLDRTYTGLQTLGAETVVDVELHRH

[4] = molecular target: T4, AF9 (Homo sapiens, UniProt P42568); assay: Competitive peptide pulldown, AF9 with H3K9ac; assay type: binding; settings: 20 μM compound
T4 sequence (P42568 1-145): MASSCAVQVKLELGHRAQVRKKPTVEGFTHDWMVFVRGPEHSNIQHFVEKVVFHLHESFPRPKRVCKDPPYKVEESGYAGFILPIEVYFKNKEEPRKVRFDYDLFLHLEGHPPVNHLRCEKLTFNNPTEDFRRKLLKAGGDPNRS

[5] = molecular target: T5, YEATS2 YEATS domain (Homo sapiens, UniProt Q9ULM3); assay: AlphaScreen assay, YEATS2 YEATS / H3K27cr peptide; assay type: binding
T5 sequence (Q9ULM3 201-332): T3 sequence (Q9ULM3 201-332)

[6] = molecular target: GAS41 YEATS domain (Homo sapiens, UniProt O95619); assay: AlphaScreen assay, GAS41 YEATS / H3K27ac peptide; assay type: binding
Sequence of GAS41 YEATS domain (O95619 whole entry, the tested form may be a part): as the sequence (O95619 whole entry) above

[7] = molecular target: T6, ENL YEATS domain (Homo sapiens, UniProt Q03111); assay: AlphaScreen assay, His-ENL YEATS / biotin-H3K9ac interaction; assay type: binding; settings: SAR comparison with 11 or 6
T6 sequence (Q03111 1-145): T1 sequence (Q03111 1-145)

[8] = molecular target: T7, ENL YEATS domain (Homo sapiens, UniProt Q03111); assay: 1H,15N HSQC NMR titration of ENL YEATS domain; assay type: binding; settings: 15N-labelled His-ENL, ligand titrated
T7 sequence (Q03111 1-148): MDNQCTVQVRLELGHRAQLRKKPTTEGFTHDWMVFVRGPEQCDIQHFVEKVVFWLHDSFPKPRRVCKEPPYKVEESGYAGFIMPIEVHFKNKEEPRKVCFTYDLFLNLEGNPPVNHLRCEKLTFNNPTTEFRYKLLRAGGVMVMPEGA
Summary of the method: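 15N-labelled YEATS domain was expressed in E. coli Rosetta-2 (DE3) pLysS in NH4Cl minimal medium (0.5 mM IPTG, 18 h, 16 °C) and purified by Ni-NTA then size exclusion. 1H,15N HSQC spectra were recorded at 298 K, 600 MHz, on 0.2 mM protein in 25–50 mM Tris-HCl pH 7.5, 150 mM NaCl, 0.2 mM TCEP, 10% D2O. Test compound or H3K27cr peptide (aa 22–31) was added stepwise at set protein:ligand molar ratios.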

[9] = test system: MV4;11 cells; assay: Cell growth inhibition assay; assay type: cell-based, human; settings: compared with MOLM13 (5 and 10 μM), 3 days
[10] = test system: MOLM13 cells; assay: Combinatorial treatment of compound 7 and JQ1, MOLM13; assay type: cell-based, human; settings: 7 0 to 20 μM, JQ1 0–200 nM, Combenefit
Summary of the method: (§1)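 Leukaemia cells kept in RPMI-1640 with 10% FBS were given DMSO, test compound, JQ1, or the two combined at a concentration matrix for 6 days. Viability was read by CellTiter-Glo luminescence as % surviving relative to DMSO. Drug interaction was scored as synergy using Combenefit.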

[11] = test system: U2OS cells; assay: Cell growth inhibition assay; assay type: cell-based, human; settings: even at 50 μM, ENL-independent cell line
[12] = molecular target: T8, ENL protein (Homo sapiens, UniProt Q03111); assay: Cellular thermal shift assay; assay type: cell-based; settings: 20 μM, 5 h
T8 sequence (Q03111 1-559): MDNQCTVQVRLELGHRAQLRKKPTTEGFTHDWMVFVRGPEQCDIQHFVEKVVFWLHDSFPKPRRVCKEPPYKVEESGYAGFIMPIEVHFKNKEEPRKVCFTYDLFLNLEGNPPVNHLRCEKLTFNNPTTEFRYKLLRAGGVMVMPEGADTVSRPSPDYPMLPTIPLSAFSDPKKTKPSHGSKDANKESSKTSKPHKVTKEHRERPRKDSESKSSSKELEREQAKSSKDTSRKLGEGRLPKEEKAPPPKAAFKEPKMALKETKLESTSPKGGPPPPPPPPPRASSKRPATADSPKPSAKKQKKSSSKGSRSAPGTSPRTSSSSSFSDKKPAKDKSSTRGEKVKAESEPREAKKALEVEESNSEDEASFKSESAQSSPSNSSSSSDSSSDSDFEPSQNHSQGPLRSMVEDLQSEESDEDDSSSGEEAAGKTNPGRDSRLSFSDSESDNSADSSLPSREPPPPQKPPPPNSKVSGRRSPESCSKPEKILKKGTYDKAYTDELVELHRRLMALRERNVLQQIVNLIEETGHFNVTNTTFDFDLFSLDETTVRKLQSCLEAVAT
Summary of the method: (§2)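 Cells were incubated with 20 µM test compound for 5 h, washed three times in PBS and resuspended in PBS with protease inhibitors (about 3 million cells per aliquot). Aliquots were heated 3 min at the indicated temperatures, then held 2 min at room temperature. Cells were lysed with NP40/glycerol/DTT buffer plus three liquid-nitrogen/37 °C freeze-thaw cycles, and cleared at 13,000 rpm, 4 °C, 10 min. Soluble protein was read by western blot.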

[13] = test system: HOXA9 gene expression; assay: qRT-PCR of HOXA9 gene expression in MOLM13 cells; assay type: cell-based, human
Summary of the method: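 MOLM13 cells were treated with test compound or DMSO. Total RNA was extracted and reverse-transcribed, and HOXA9 was quantified by SYBR Green real-time PCR. Expression was normalised to GAPDH by the comparative Ct method; mean ± SEM, n = 3, two-tailed Student's t test.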

[14] = molecular target: T9, AF9 proteins (Homo sapiens, UniProt P42568); assay: Cellular thermal shift assay; assay type: cell-based; settings: HeLa cells, 20 μM, 5 h
T9 sequence (P42568 1-568): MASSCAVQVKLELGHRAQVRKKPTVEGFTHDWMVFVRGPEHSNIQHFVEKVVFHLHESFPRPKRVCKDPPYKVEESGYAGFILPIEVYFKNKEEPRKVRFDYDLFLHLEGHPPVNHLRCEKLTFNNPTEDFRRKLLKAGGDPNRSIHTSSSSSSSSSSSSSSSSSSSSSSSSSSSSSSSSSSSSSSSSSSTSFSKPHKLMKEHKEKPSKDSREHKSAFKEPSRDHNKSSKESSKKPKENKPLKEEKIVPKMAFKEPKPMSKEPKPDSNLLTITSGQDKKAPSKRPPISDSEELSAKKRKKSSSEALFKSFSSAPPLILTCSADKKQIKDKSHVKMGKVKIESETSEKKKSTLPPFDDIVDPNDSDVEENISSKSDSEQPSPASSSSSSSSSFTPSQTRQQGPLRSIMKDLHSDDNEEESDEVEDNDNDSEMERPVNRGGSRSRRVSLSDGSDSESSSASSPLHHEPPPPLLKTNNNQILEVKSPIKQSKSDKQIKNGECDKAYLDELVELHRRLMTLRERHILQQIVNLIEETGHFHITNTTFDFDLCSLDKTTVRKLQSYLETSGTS
Summary of the method: as §2

[15] = test system: Caco-2 cell monolayers; assay: Caco-2 cell permeability assay; assay type: in vitro ADME; settings: 10 μM, 2 hours, A-B direction
Summary of the method: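 Flux was measured across polarised Caco-2 monolayers in triplicate, with ranitidine, talinolol and warfarin as controls. Apparent permeability (Papp) was calculated for the apical-to-basolateral direction.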

[16] = molecular target: T2, GAS41; assay: Cellular thermal shift assay; assay type: cell-based; settings: MV4;11 and MOLM13 cells, 20 μM, 5 h, vs DMSO
Summary of the method: as §2

[17] = test system: MV4;11 cells; assay: Combinatorial treatment of compound 7 and JQ1, MV4; assay type: cell-based, human; settings: 7 0 to 20 μM, JQ1 0–200 nM, Combenefit
Summary of the method: as §1

O=C(NCc1ccc(CNc2ncc(F)cn2)cc1)c1ccc2nncn2c1 [compound 24, N-(4-(((5-fluoropyrimidin-2-yl)amino)methyl)benzyl)-[1,2,4]triazolo[4,3-a]pyridine-6-carboxamide]
inhibition of ENL binding to H3K9ac ([1]; 1 μM compound): strongly inhibited
inhibition of GAS41 binding to acylated histone peptide [2]: none of these compounds showed notable inhibition
inhibition of YEATS2 binding to acylated histone peptide [3]: none of these compounds showed notable inhibition
inhibition of AF9 binding to acylated histone peptide [4]: none of these compounds showed notable inhibition

CSc1ccc(CNC(=O)c2ccc3nncn3c2)cc1 [compound 1]
inhibition of ENL binding to H3K9ac ([1]; 5 μM compound): strongly inhibited
inhibition of YEATS2 YEATS domain (IC50 measurement) [5]: no detectable inhibition
inhibition of GAS41 binding to acylated histone peptide [2]: none of these compounds showed notable inhibition
inhibition of GAS41 YEATS domain (IC50 measurement) [6]: no detectable inhibition
inhibition of YEATS2 binding to acylated histone peptide [3]: none of these compounds showed notable inhibition
inhibition of AF9 binding to acylated histone peptide [4]: none of these compounds showed notable inhibition

CC(NC(=O)c1ccc2nncn2c1)c1ccc(CN2CCC2)cc1 (centres unmarked) [compound 16, N-(1-(4-(azetidin-1-ylmethyl)phenyl)ethyl)-[1,2,4]triazolo[4,3-a]pyridine-6-carboxamide]
inhibition potency compared with parent compound [7]: greatly reduced the inhibition potency

H3K27cr peptide: histone H3 residues 22–31 with a crotonylation at K27 (TKAARK(Crotonyl(E))SAPA; UniProt P68431 23-32, looked up, fragment) [reference compound]
chemical shift perturbations, exchange regime on the NMR timescale [8]: intermediate to fast exchange regime

O=C(NCc1ccc(CN2CCC2)cc1)c1ccc2nncn2c1 [compound 11, N-(4-(azetidin-1-ylmethyl)benzyl)-[1,2,4]triazolo[4,3-a]pyridine-6-carboxamide]
inhibition of ENL binding to H3K9ac ([1]; 1 μM compound): strongly inhibited
inhibition of GAS41 binding to acylated histone peptide [2]: none of these compounds showed notable inhibition
inhibition of YEATS2 binding to acylated histone peptide [3]: none of these compounds showed notable inhibition
inhibition of AF9 binding to acylated histone peptide [4]: none of these compounds showed notable inhibition

O=C(NCc1cccc(CN2CCC2)c1)c1ccc2nncn2c1 [compound 15, N-(3-(azetidin-1-ylmethyl)benzyl)-[1,2,4]triazolo[4,3-a]pyridine-6-carboxamide]
inhibition potency compared with parent compound [7]: did not result in any increase of potency

CN(C)Cc1ccc(CNC(=O)c2ccc3nncn3c2)cc1 [compound 7, N-(4-((dimethylamino)methyl)benzyl)-[1,2,4]triazolo[4,3-a]pyridine-6-carboxamide]
inhibition of MV4;11 cell growth [9]: about double amounts of the compound were needed to achieve similar levels of inhibition
interaction with JQ1 in killing leukemia cells [10]: synergistic effect
response of U2OS cell growth to treatment [11]: little or no response
thermal stability of ENL protein (CETSA) ([12]; HeLa cells): stabilized ENL
thermal stability of ENL protein (CETSA) ([12]; MV4;11 and MOLM13 cells, vs DMSO): bound and stabilized ENL proteins
chemical shift perturbations, exchange regime on the NMR timescale [8]: intermediate to slow exchange regime
inhibition of ENL binding to H3K9ac ([1]; 5 μM compound): strongly inhibited
inhibition of GAS41 binding to acylated histone peptide [2]: none of these compounds showed notable inhibition
lowest drug concentration effectively suppressing HOXA9 gene expression [13]: 2.5 µM
thermal stability of AF9 protein (CETSA) [14]: stabilized ENL but not AF9 proteins
Caco-2 permeability [15]: comparable to 11
inhibition of YEATS2 binding to acylated histone peptide [3]: none of these compounds showed notable inhibition
inhibition of AF9 binding to acylated histone peptide [4]: none of these compounds showed notable inhibition
thermal stability of GAS41 protein (CETSA) [16]: little or no difference
interaction with JQ1 in killing leukemia cells [17]: synergistic effect
